The list is not random: actives were taken first. Their share in the collection is about 2.7%.
TCR-CD3 inh = inhibitors of human TCR-CD3 interaction, primary screen, biochemical, fluorescence, TAMRA-labeled TCR probe; T-cell receptor (TCR); inhibition, % at 9.4 µM; 360,000 compounds, 0.37% hits; in the data active means inhibition above about 19%;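 further: recombinant mutant TCR 2C K166C tagged with TAMRA read by polarization; 0% = receptor in buffer alone and 100% = receptor with positive control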
SIAE inh = human SIAE inhibitors, primary screen, biochemical, fluorescence polarization, FP-Rh probe, 1536-well HTS; SIAE FP-Rh probe binding; inhibition, % at 9.66 µM; 370,000 compounds, 0.69% hits; AID 1053197, 2014;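 active means inhibition above a cutoff: mean of compounds within the control limits plus 3 SD of those, cut at about 17% in these data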;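 further: 0% = plate median of compound wells and 100% = probe without SIAE protein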
HTRA1 inhibitor = HTRA1 serine protease inhibitors, primary screen, biochemical, fluorescence polarization, HTS; recombinant HTRA1, FP-rhodamine activity-based probe; inhibition, % at 5.96 µM; 340,000 compounds, 0.5% hits; AID 504803, 2011; in the data active means inhibition above about 36%;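 further: 0% = enzyme with DMSO and 100% = wells lacking enzyme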
PRMT1 inh = PRMT1 methyltransferase inhibitors, primary screen, biochemical, fluorescence polarization; AID 652257, 2013; 370,000 compounds, 1.3% hits; inhibition, % at 2.79 µM; recombinant PRMT1, activity-based probe fluorescence polarization; Protein arginine N-methyltransferase 1 (Homo sapiens), Q99873;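 active means inhibition above about 21% made by adding two undisclosed values, limit read from the data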
ABHD4 inh = ABHD4 inhibitors, primary screen, biochemical, fluorescence polarization, mouse; purified mABHD4, FP-Rh probe fluorescence polarization; inhibition, % at 8.92 µM; 370,000 compounds, 0.54% hits; AID 720543, 2013;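 active means inhibition exceeding the mean over every tested compound plus 3 SD, cut at about 30% in these data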;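 further: 0% = plate median of compound wells and 100% = S159A mutant with DMSO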
Target sequence (Q8VD66 whole entry, looked up): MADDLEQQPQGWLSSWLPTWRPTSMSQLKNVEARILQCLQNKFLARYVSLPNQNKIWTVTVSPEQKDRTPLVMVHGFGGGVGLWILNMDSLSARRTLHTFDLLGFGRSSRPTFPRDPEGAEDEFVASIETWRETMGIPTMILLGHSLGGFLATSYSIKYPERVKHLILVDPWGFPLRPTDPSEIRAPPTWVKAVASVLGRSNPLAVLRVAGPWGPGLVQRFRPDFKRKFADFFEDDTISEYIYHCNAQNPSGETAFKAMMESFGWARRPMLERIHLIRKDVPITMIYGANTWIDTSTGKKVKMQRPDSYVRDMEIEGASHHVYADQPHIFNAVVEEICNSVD
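system = mouse ABHD4 enzyme, wild type | medium = HEPES pH 7.0, NaCl, Pluronic buffer | also added = FP-Rh probe | incubation = Enzyme–compound pre-incubation 45 min, then probe 60 min, both 25 °C | technique = fluorescence polarization, excitation 525 nm, emission 598 nm, BODIPY TMR filters | controls = S159A mutant high control, sample median low control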
An asterisk follows results filed as active; nt = no result shown.

SMILES	TCR-CD3 inh	SIAE inh	HTRA1 inhibitor	PRMT1 inh	ABHD4 inh
O=C1NC(=S)SC1=C1CCCC1	1.1	-1.5	-1.6	24.4*	7.2
Cc1ccc(SC2=C(Sc3ccc(C)cc3)C(=O)c3ccccc3C2=O)cc1	4.0	4.0	11.2	18.2	14.5
Cc1cc(NS(=O)(=O)c2ccc(Nc3nc(-c4ccc(O)cc4)cs3)cc2)no1	12.0	-2.5	-1.1	1.5	41.8*
Cc1ncc(CO)c(/C=N/NC(=S)Nc2ccc(Cl)c(Cl)c2)c1O	12.9	19.0*	16.4	2.1	-14.4
CC(=O)Nc1ccc(Cl)c(-c2nc3ncccc3o2)c1	4.2	-5.2	-5.6	-0.4	-1.0
CCCS(=O)(=O)c1cn2cccc(N)c2c1S(=O)(=O)CCC	14.2	8.5	10.2	33.0*	15.8
COc1cc(CNn2cn[nH]c2=S)cc(Br)c1OCc1ccccc1F	-5.1	-0.7	-12.5	23.7*	-13.8
CC(=O)Nc1ccc(-n2c(C)ccc2-c2ccccc2)cc1	-5.1	7.7	-0.8	22.6*	-6.8
O=C(N/N=C/c1ccco1)c1cccc(N2Cc3ccccc3C2)c1	24.5*	-1.9	10.4	7.9	-0.9
COc1cccc2c1C(=O)c1c(O)c3c(c(O)c1C2=O)C[C@@](O)(C(=O)CO)C[C@@H]3O[C@H]1C[C@H](N)[C@@H](O)[C@H](C)O1	nt	nt	68.8*	nt	nt
COc1ccc(NS(=O)(=O)c2ccc(Br)cc2)cn1	1.4	4.0	0.3	4.3	4.8
CC(=O)Nc1ccc(-c2csc(N/N=C(/C)c3ccccc3)n2)cc1	-9.7	10.7	34.2	19.4	19.0
C/C(=N\NC(=O)c1ccc(Br)cc1)C1C(=O)c2ccccc2C1=O	27.0*	0.3	40.0*	0.1	36.0*
COCCOC(=O)c1c(C)n(C)c2ccc(OC(=O)c3c(OC)cccc3OC)cc12	-0.9	-17.5	-18.2	46.0*	2.2
CCOC(=O)[C@@]12CCCC3=C1N(CCC3)C(=O)[C@H]2CC(=O)N1CCCC1	nt	-2.3	nt	-2.3	1.0
c1ccc(-c2nc3c(ccc4ccccc43)[nH]2)nc1	-2.5	29.0*	36.1	-4.3	7.3
COc1ccc(Cl)cc1NC(=O)CSc1nc2sccc2c(=O)[nH]1	-3.3	-9.2	-20.3	4.9	-4.7
CCC(C(=O)NCCCN(CC)Cc1ccccc1)n1nc(C)c2sc3ccccc3c2c1=O (centres undefined)	3.5	12.0	-2.2	-0.7	2.5
Cc1onc(-c2ccccc2)c1C(=O)Nc1ccc(Cl)c(S(=O)(=O)N2CCOCC2)c1	-3.5	-3.7	3.1	-2.0	-10.0
CC[n+]1c(/C=C(\C)OC)sc2ccccc21	-4.2	2.8	8.3	22.6*	0.6
c1ccc(CSC2=NCCCN2)cc1	-5.0	-4.8	4.1	1.2	2.9
COc1ccc(C(=O)N/C(=C/c2ccco2)C(=O)NCc2ccco2)cc1	-5.8	3.3	-2.2	24.6*	1.4
Cc1ccc2[nH]c(=O)c(CN(Cc3ccc4c(c3)OCO4)Cc3nnnn3Cc3ccco3)cc2c1	3.7	-2.3	0.2	2.3	-1.1
CS(=O)(=O)c1ccc(N)c(SSc2cc(S(C)(=O)=O)ccc2N)c1	-1.2	0.8	1.2	87.0*	13.4
COc1ccccc1CCNC(=O)c1cnn2c(C(F)F)cc(C)nc12	-3.9	-1.0	0.7	2.5	-6.3
SMILES	TCR-CD3 inh	SIAE inh	HTRA1 inhibitor	PRMT1 inh	ABHD4 inh
CCc1ccc2[nH]c(=O)c(CN(Cc3ccccc3)Cc3nnnn3Cc3ccco3)cc2c1	3.7	-14.5	-53.3	12.8	-5.2
O=C(COc1ccc(Cl)cc1)NCc1nnc(SCC(=O)Nc2ccccc2F)o1	5.0	1.6	-9.1	0.7	2.5
COc1cccc(-c2noc(Cn3nc(C)c([N+](=O)[O-])c3C)n2)c1	6.8	2.2	-12.9	23.2*	-6.6
O=c1[nH]cnc2c1ncn2[C@@H]1C[C@@H](O)[C@H](CO)O1	-6.4	-3.3	0.0	3.1	-9.4
O=C(O)/C=C/C(=O)Nc1ccc(OC(F)(F)F)cc1	7.6	1.0	3.4	0.5	2.3
Cc1ccc(-n2c(SC/C=C/c3ccccc3)nnc2-c2ccco2)cc1	nt	4.0	nt	-2.3	-10.7
c1ccc2oc(C3=NNC(=NC4CC4)SC3)cc2c1	1.7	8.6	-9.8	35.7*	-1.8
COc1ccc(C2C3=C(N=C4SCC(=O)N42)c2ccccc2CC3)cc1 (centres undefined)	3.1	3.6	-13.2	24.4*	1.4
CC1(C)CC(=O)C2=C(C1)OC1=C(C(=O)CC(C)(C)C1)C2c1ccc(O)cc1O	-7.0	2.1	2.1	78.2*	-2.8
CC(C)(C)OC(=O)N1C[C@@]23C[C@H](c4cccc(F)c4)[C@@H](C[C@@H]2S1(=O)=O)O3	1.2	-0.4	nt	2.7	-1.1
CSc1sc2ccccc2[n+]1CCCS(=O)(=O)[O-]	-3.5	7.2	-7.0	23.0*	5.5
CC(C)=CC(=O)OCC(=O)Nc1ccc(SC(F)F)cc1	-0.3	-4.3	-1.6	1.3	-4.1
COc1ccc(-c2noc(=O)n2Cc2ccccc2Cl)cc1	-6.8	0.1	-8.0	1.3	2.6
CC(=O)Nc1ccc(C(=O)OCC(=O)Nc2c(C)n(C)n(-c3ccccc3)c2=O)cc1	0.4	0.8	5.9	-1.8	5.0
Cc1ccc(NS(=O)(=O)c2ccc(NC(=O)CSc3ccc(Cl)cc3)cc2)c(C)c1	23.3*	-2.3	-30.9	-0.1	-26.6
COc1ccccc1NC(=O)C1CCN(S(=O)(=O)c2ccc3c(c2)NC(=O)CO3)CC1	6.7	-3.7	-2.7	1.3	-5.0
CCC(=O)OC1(C)C(=O)C=C2C=C(c3ccsc3)OC=C2C1=O (centres undefined)	nt	nt	48.1*	nt	nt
CCc1ccccc1NC(=O)CCc1c(C)nn(-c2ccc(N3CCOCC3)nn2)c1C	-1.4	-1.6	-1.5	4.5	1.6
COc1cc(N=Cc2c(CO)cnc(C)c2O)cc(OC)c1OC	-4.8	7.3	-2.0	-0.4	2.9
N#CC1=C(N)Oc2cc(N)ccc2C1c1ccc(F)cc1 (centres undefined)	-5.8	-12.8	5.0	22.9*	21.2
Cc1ccc(S(=O)(=O)OCC(=O)Nc2ccc(C(=O)O)c(O)c2)cc1	4.6	4.1	7.4	21.4*	25.3
CCCC1CCC2(CCCN2CCOC(=O)Nc2ccc(OC)cc2)CC1 (centres undefined)	nt	4.6	nt	-2.2	12.0
Cc1ccc(NC(=O)/C=C\C(=O)NCC(=O)O)cc1	-1.9	8.5	1.1	24.3*	-0.4
O=C(N/N=C/c1c[nH]c2ccc(Br)cc12)c1ccn(Cc2ccc(Cl)cc2)n1	-3.1	-19.4	-25.6	-0.7	8.3
CCOc1cc(N2CCOCC2)c(OCC)cc1NC(=O)C(NC(=O)c1c(F)cccc1F)C(C)C (centres undefined)	-1.9	2.4	4.0	1.8	-2.2
CCOc1ccc(-n2cc(C(=O)Nc3cccc(OC)c3)c3cc(OC)c(OC)cc3c2=O)cc1	2.0	-9.8	-44.9	-0.4	-24.5
O=C(O)CSC1CC(=O)N(c2ccc(Cl)cc2)C1=O (centres undefined)	4.4	2.0	6.6	12.7	1.2

Screens as filed in PubChem BioAssay.
